ChEMBL document CHEMBL1165856, “Naftifine-analogues as anti-Trypanosoma cruzi agents” (Eur J Med Chem, 2010)
In brackets after ≈: the same amount, converted by molar mass.

Assays:
Trypanosoma cruzi [1] = experiment: Antitrypanosomal activity against Trypanosoma cruzi Tulahuen 2 at 25 uM; assay type: functional
In short: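 Tulahuen 2 epimastigotes (8 × 10⁶ cells/mL, 28 °C, BHI-tryptose with 5% FBS) were exposed to a single drug concentration, with final DMSO ≤0.4% and a vehicle control. Percent growth inhibition = {1 − [(Ap − A0p)/(Ac − A0c)]} × 100, using A600 of drug and control cultures at day 0 and day 5.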

Nannizzia gypsea = experiment: Antifungal activity against Microsporum gypseum C 115 after 48 hrs; assay type: functional; settings: C 115, 48 h
In short: (§1)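 Dermatophytes were tested by CLSI M38-A microdilution in MOPS-buffered RPMI 1640 at pH 7.0. Inoculum is 10³ CFU/mL, with two-fold serial compound dilutions and final DMSO ≤1%. Trays are kept at 28–30 °C in a moist, dark chamber. MIC is the lowest concentration with total growth inhibition, read visually when control growth allows.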

Candida albicans = experiment: Antifungal activity against Candida albicans ATCC 10231 after 48 hrs; assay type: functional; settings: ATCC 10231, 48 h
In short: (§2)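 CLSI M27-A2 broth microdilution in RPMI 1640 buffered to pH 7.0 with MOPS. Inoculum is 10³ CFU/mL from Sabouraud-grown yeasts. Compound is two-fold serially diluted, final DMSO ≤1%. Incubated at 35 °C in a moist, dark chamber and read visually at 48 h. MIC is the lowest concentration giving total growth inhibition.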

Cryptococcus neoformans = experiment: Antifungal activity against Cryptococcus neoformans ATCC 32264 after 48 hrs; assay type: functional; settings: Cryptococcus neoformans, ATCC 32264, 48 h; for MIC: read-out: MIC; in short: as §2
Aspergillus fumigatus = experiment: Antifungal activity against Aspergillus fumigatus ATCC 26934 after 48 hrs; assay type: functional; settings: ATCC 26934, 48 h
In short: (§3)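 Aspergillus spp. were tested by CLSI M38-A broth microdilution in RPMI 1640 with MOPS at pH 7.0. Spore inoculum is 10³ CFU/mL, with two-fold compound dilutions and final DMSO ≤1%. Incubated at 35 °C in a moist, dark chamber. MIC is read visually as total growth inhibition, at a time set by growth of the control fungus.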

Trichophyton rubrum = experiment: Antifungal activity against Trichophyton rubrum C 113 after 48 hrs; assay type: functional; settings: C 113, 48 h; in short: as §1
Aspergillus flavus = experiment: Antifungal activity against Aspergillus flavus ATCC 9170 after 48 hrs; assay type: functional; settings: ATCC 9170, 48 h; in short: as §3
[2] = tested on: Trichophyton mentagrophytes; experiment: Antifungal activity against Trichophyton mentagrophytes ATCC 9972 after 48 hrs; assay type: functional; settings: ATCC 9972, 48 h; in short: as §1
Aspergillus niger = experiment: Antifungal activity against Aspergillus niger ATCC 9029 after 48 hrs; assay type: functional; settings: ATCC 9029, 48 h; in short: as §3
Candida tropicalis = experiment: Antifungal activity against Candida tropicalis C 131 2000 after 48 hrs; assay type: functional; settings: Candida tropicalis, C 131 2000, 48 h; for MIC: read-out: MIC; in short: as §2
Saccharomyces cerevisiae = experiment: Antifungal activity against Saccharomyces cerevisiae ATCC 9763 after 48 hrs; assay type: functional; settings: ATCC 9763, 48 h; in short: as §2
[3] = Cytotoxicity against mouse J774 cells after 48 hrs by MTT assay; assay type: cell-based; settings: read-out: ID50
In short: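 J-774 macrophages were seeded at 1 × 10⁵ cells/well in RPMI 1640 with 20% heat-inactivated FCS and left to attach for 48 h at 37 °C in 5% CO₂. Cells were then exposed to compounds for 48 h. MTT was added at 0.4 mg/mL final, formazan was dissolved in DMSO, and A595 was read. ID50 is the concentration cutting control absorbance by 50%, averaged over three experiments.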

Trypanosoma cruzi [4] = experiment: Antitrypanosomal activity against Trypanosoma cruzi Tulahuen 2; assay type: functional; settings: read-out: ID50 (the source's name)
In short: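 Epimastigotes were grown at 28 °C in BHI-tryptose with 5% FBS. Stationary-phase parasites are inoculated at 8 × 10⁶ cells/mL into medium containing increasing drug concentrations from DMSO stock (final DMSO ≤0.4%; vehicle control). Growth is followed by A600. ID50 is the concentration that halves the day-5 absorbance ratio relative to control.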

[5] = Selectivity index, ratio of ID50 for mouse J774 cells to ID50 for Trypanosoma cruzi Tulahuen 2; assay type: toxicity, cell-based; settings: J774 cells versus Trypanosoma cruzi Tulahuen 2
In short: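 Selectivity index is the ID50 in J-774 macrophages (48 h MTT) divided by the ID50 against Tulahuen 2 epimastigotes (day-5 A600 growth).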

| MIC (Nannizzia gypsea) [µg/mL] | MIC (Candida albicans) [µg/mL] | MIC (Cryptococcus neoformans) [µg/mL] | MIC (Aspergillus fumigatus) [µg/mL] | MIC (Trichophyton rubrum) [µg/mL] | MIC (Aspergillus flavus) [µg/mL] | MIC [2] [µg/mL] | MIC (Aspergillus niger) [µg/mL] | MIC (Candida tropicalis) [µg/mL] | MIC (Saccharomyces cerevisiae) [µg/mL] | IC50 (Trypanosoma cruzi [4]) [µM] | SMILES | inhibition at 25 µM (Trypanosoma cruzi [1]) [%] | MFC (Nannizzia gypsea) [µg/mL] | MFC (Trichophyton rubrum) [µg/mL] | MFC [2] [µg/mL] | CC50 at 48 h [3] [µM] | selectivity ratio [5] | also measured |
| --- | --- | --- | --- | --- | --- | --- | --- | --- | --- | --- | --- | --- | --- | --- | --- | --- | --- | --- |
| 62.5 (≈ 227 µM) | > 250 | > 250 | > 250 | 62.5 (≈ 227 µM) | > 250 | 62.5 (≈ 227 µM) | > 250 | > 250 | > 250 |  | N#Cc1c2ccccc2[n+]([O-])n1C/C=C/c1ccccc1 | 28 | 125 (≈ 454 µM) | 125 (≈ 454 µM) | 125 (≈ 454 µM) |  |  |  |
| 125 (≈ 231 µM) | > 250 | > 250 | > 250 | 125 (≈ 231 µM) | > 250 | 125 (≈ 231 µM) | > 250 | > 250 | > 250 | 6.5 | O=[N+]([O-])c1ccc2c(c1)c(OCc1ccccc1)nn2CCOCCN1CCN(C/C=C/c2ccccc2)CC1 |  | > 250 | > 250 | > 250 | < 100 | < 15.4 |  |
|  |  |  |  |  |  |  |  |  |  | 10 | CN(C/C=C/c1ccccc1)CCOCCn1nc(OCc2ccccc2)c2cc([N+](=O)[O-])ccc21 |  |  |  |  | < 100 | < 10 |  |
| 125 (≈ 245 µM) | > 250 |  | > 250 | 125 (≈ 245 µM) | > 250 | 125 (≈ 245 µM) | > 250 | > 250 | > 250 | 25.4 | Cc1c(C(=O)Nc2ccccc2)[n+]([O-])c2cc(CN3CCN(C/C=C/c4ccccc4)CC3)ccc2[n+]1[O-] |  | > 250 | > 250 | > 250 |  |  |  |
| > 250 | > 250 | > 250 | > 250 | > 250 | > 250 | > 250 | > 250 | > 250 | > 250 |  | C=CCNC(=S)N/N=C/c1ccc2c(c1)[n+]([O-])c(C)c(C)[n+]2[O-] | 21 |  |  |  |  |  |  |
| 0.04 (≈ 0.137 µM) | 1.56 (≈ 5.35 µM) | 0.39 (≈ 1.34 µM) | 0.78 (≈ 2.68 µM) | 0.01 (≈ 0.0343 µM) | 0.78 (≈ 2.68 µM) | 0.025 (≈ 0.0858 µM) | 1.56 (≈ 5.35 µM) | 1.56 (≈ 5.35 µM) | 3.12 (≈ 10.7 µM) |  | CN(C/C=C/C#CC(C)(C)C)Cc1cccc2ccccc12 [TERBINAFINE] |  |  |  |  | < 100 | < 10 |  |
| 250 (≈ 477 µM) | 250 (≈ 477 µM) | 125 (≈ 238 µM) | > 250 | 125 (≈ 238 µM) | > 250 | 125 (≈ 238 µM) | > 250 | 250 (≈ 477 µM) | 125 (≈ 238 µM) | 9.5 | CCOC(=O)c1c(-c2ccccc2)[n+]([O-])c2ccc(CN3CCN(C/C=C/c4ccccc4)CC3)cc2[n+]1[O-] |  | > 250 | 250 (≈ 477 µM) | 250 (≈ 477 µM) | < 100 | < 10.5 | MFC (Candida albicans): > 250 µg/mL; MFC (Cryptococcus neoformans): 250 µg/mL (≈ 477 µM); MFC (Candida tropicalis): > 250 µg/mL; MFC (Saccharomyces cerevisiae): 250 µg/mL (≈ 477 µM) |

Second part, the compound before the results:

| SMILES | MIC (Nannizzia gypsea) [µg/mL] | MIC (Candida albicans) [µg/mL] | MIC (Cryptococcus neoformans) [µg/mL] | MIC (Aspergillus fumigatus) [µg/mL] | MIC (Trichophyton rubrum) [µg/mL] | MIC (Aspergillus flavus) [µg/mL] | MIC [2] [µg/mL] | MIC (Aspergillus niger) [µg/mL] | MIC (Candida tropicalis) [µg/mL] | MIC (Saccharomyces cerevisiae) [µg/mL] | IC50 (Trypanosoma cruzi [4]) [µM] | inhibition at 25 µM (Trypanosoma cruzi [1]) [%] | MFC (Nannizzia gypsea) [µg/mL] | MFC (Trichophyton rubrum) [µg/mL] | MFC [2] [µg/mL] | CC50 at 48 h [3] [µM] | selectivity ratio [5] | also measured |
| --- | --- | --- | --- | --- | --- | --- | --- | --- | --- | --- | --- | --- | --- | --- | --- | --- | --- | --- |
| N#Cc1c2ccccc2[n+]([O-])n1CC/C=C\c1ccccc1 |  |  |  |  |  |  |  |  |  |  |  | 30 |  |  |  |  |  |  |
| Cc1c(C(=O)Nc2ccccc2)[n+]([O-])c2cc(CN(C)C/C=C/c3ccccc3)ccc2[n+]1[O-] |  |  |  |  |  |  |  |  |  |  |  | 34 |  |  |  |  |  |  |
| N#Cc1c(N)[n+]([O-])c2ccc(CN3CCN(C/C=C/c4ccccc4)CC3)cc2[n+]1[O-] |  |  |  |  |  |  |  |  |  |  |  | 0 |  |  |  |  |  |  |
| CC1CS(=O)(=O)CCN1/N=C/c1ccc([N+](=O)[O-])o1 (stereo not given) [NIFURTIMOX] |  |  |  |  |  |  |  |  |  |  |  |  |  |  |  |  | > 33.3 |  |
| C=CCNC(=S)N/N=C/c1ccc2c(c1)[n+]([O-])c(C(=O)Nc1ccccc1)c(-c1ccccc1)[n+]2[O-] |  |  |  |  |  |  |  |  |  |  |  | 18 |  |  |  |  |  |  |
| C=CCNC(=S)N/N=C/c1ccc2c(c1)[n+]([O-])c(C#N)c(N)[n+]2[O-] | > 250 | > 250 | > 250 | > 250 | > 250 | > 250 | > 250 | > 250 | > 250 | > 250 |  | 6 |  |  |  |  |  |  |
